ChEMBL document CHEMBL4033777, “Next-Generation Hypoxic Cell Radiosensitizers: Nitroimidazole Alkylsulfonamides” (J Med Chem, 2018)
≈ marks a conversion by molar mass, not a printed value. One block for each molecule: values may come before it.

Columns and labels:
[1] = Solubility of the compound in alphaMEM containing 5% FCS and 1% DMSO by HPLC analysis; assay type: physicochemical
How it was run: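 Saturated drug solutions were incubated at 37 °C in αMEM with 5% FCS and 1% DMSO. Dissolved drug was quantified by HPLC.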

HCT-116 [2] = assay: (§1) Hypoxia radiosensitization activity in human HCT116 cells assessed as sensitizer enhancement ratio by measuring ratio of radiation dose for 1% survival in absence to presence of compound at 0.03 mM preincubated for 1 hr followed by irradiation measured after 10 days by methylene blue staining-based cell counting method relative to misonidazole; assay type: functional
HCT-116 [3] = assay: Cytotoxicity against human HCT116 cells at anoxic IC50 incubated for 1 hr at 21 degC by sulforhodamine B assay; assay type: cell-based; conditions: hct-116, 1 h
HCT-116 [4] = assay: (§2) Hypoxia radiosensitization activity in human HCT116 cells assessed as survival ratio by measuring ratio of cell survival with 15 Gy radiation in absence to presence of compound at anoxic IC50 preincubated for 1 hr followed by 15 Gy irradiation measured after 10 days by methylene blue staining-based cell counting method; assay type: functional
How it was run: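 Anoxic HCT116 cells were seeded at 10^5/well and treated at the anoxic IC50 concentration for 1 h at room temperature. They were irradiated with 15 Gy (60Co, ~2 Gy/min) in a sealed steel box, then plated clonogenically. Colonies of >50 cells were counted […]. SR15 = survival with radiation / survival with drug + radiation.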

HCT-116 [5] = assay: Cytotoxicity against human HCT116 cells incubated for 4 hrs under aerobic condition measured after 5 days by sulforhodamine B assay; assay type: cell-based
How it was run: (§3)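 STR-authenticated, mycoplasma-free HCT116 cells in αMEM + 5% FCS were seeded at 700 cells/well and allowed 2 h to attach. Drug was added from DMSO stocks (<1% DMSO) in serial 3-fold dilutions for 4 h, oxic or anoxic (Pd-catalyst anaerobic chamber, medium pre-equilibrated ≥3 days). After washing, cells regrew for 5 days before SRB staining and IC50 determination.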

HCT-116 [6] = assay: as §2, with “with” for “with 15 Gy”, “0.03 mM” for “anoxic IC50”, “6 to 29” for “15”; assay type: functional
HCT-116 [7] = assay: as §1, with “method” for “method relative to misonidazole”; assay type: functional
HCT-116 [8] = assay: Hypoxic cytotoxicity ratio of IC50 for human HCT116 cells under oxic condition to IC50 for human HCT116 cells under anoxic condition
How it was run: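 HCT116 cells, 700 per well and attached 2 h, got a 4 h exposure to 3-fold serial dilutions (<1% DMSO) under air or in a Pd-catalyst anaerobic chamber with pre-equilibrated medium. Cells were washed, regrown 5 days, and stained with sulforhodamine B to give IC50. HCR = oxic IC50 / anoxic IC50.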

HCT-116 [9] = assay: Cytotoxicity against human HCT116 cells incubated for 4 hrs under anaerobic condition measured after 5 days by sulforhodamine B assay; assay type: functional, cell-based; how it was run: as §3
HCT-116 [10] = assay: (§4) Hypoxia radiosensitization activity in human HCT116 cells assessed as survival ratio by measuring ratio of cell survival with radiation in absence to presence of compound at 0.03 mM preincubated for 1 hr followed by 6 to 29 Gy irradiation measured after 10 days by methylene blue staining-based cell counting method relative to misonidazole; assay type: functional
[11] = Tmax in tumor of NIH-III mouse xenografted with human HCT116 cells at 1.12 mmol/kg, iv administered as single dose by HPLC analysis; assay type: ADME, organism-based, Neoplasm
How it was run: (§5)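 Female NIH-III mice bearing subcutaneous HCT116 tumors (10^6 cells; ~300 mm3) got a single i.v. dose at the MAD or 75% of the MTD. Vehicle was saline with 1% DMSO, or saline with 2 equivalents of NaHCO3 for the phosphates. Plasma and tumor were sampled at multiple times by cardiac puncture and excision, drug was measured by HPLC, and Tmax came from noncompartmental analysis.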

Plasma [12] = assay: Cmax in plasma of NIH-III mouse xenografted with human HCT116 cells at 1.12 mmol/kg, iv administered as single dose by HPLC analysis; assay type: ADME, organism-based; set-up: dose 1.12 mmol/kg, route intravenous; conditions: in vivo
How it was run: (§6)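 Female NIH-III mice bearing subcutaneous HCT116 xenografts (10^6 cells inoculated). At ca. 300 mm3 tumor size, a single i.v. dose was given at the MAD or 75% of the MTD. Vehicle was 0.9% saline with 1% DMSO, or saline with 2 molar equivalents NaHCO3 for phosphate prodrugs. Plasma and tumor were sampled at multiple times by cardiac puncture and excision, assayed by HPLC, and analysed noncompartmentally.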

[13] = Tmax in plasma of NIH-III mouse xenografted with human HCT116 cells at 1.12 mmol/kg, iv administered as single dose by HPLC analysis; assay type: ADME, organism-based; how it was run: as §5
Mus musculus [14] = assay: Drug level in NIH-III mouse assessed as maximum achievable dose at 10 ml/kg, iv; assay type: ADME; conditions: in vivo
How it was run: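 Non-tumor-bearing female NIH-III mice (~20 g) received freshly prepared solutions i.v. at 10 mL/kg in 0.9% saline with 1% DMSO, or saline with 2 molar equivalents NaHCO3 for phosphate prodrugs. MAD was the maximum dose that dissolved in the injection volume.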

HCT-116 [15] = assay: (§7) In vivo hypoxia radiosensitization activity in human HCT116 cells xenografted in NIH-III mouse assessed as survival ratio by measuring ratio of cell survival with 12.5 Gy radiation in absence to presence of compound at 1.12 mmol/kg, iv pretreated as single dose for 10 mins followed by irradiation measured after 18 hrs by excision assay; assay type: functional
HCT-116 [16] = assay: as §4, with “0.4” for “0.03”; assay type: functional
HCT-116 [17] = assay: Cytotoxicity against human HCT116 cells at anoxic IC50 incubated for 1 hr at 21 degC by clonogenic survival assay; conditions: hct-116, 1 h
HCT-116 [18] = assay: as §4, with “0.4” for “0.03”, “method” for “method relative to misonidazole”; assay type: functional
[19] = Cmax in tumor of NIH-III mouse xenografted with human HCT116 cells at 1.12 mmol/kg, iv administered as single dose by HPLC analysis; assay type: ADME, organism-based, Neoplasm; set-up: dose 1.12 mmol/kg, route intravenous; conditions: in vivo; how it was run: as §6
HCT-116 [20] = assay: as §1, with “0.4” for “0.03”; assay type: functional
HCT-116 [21] = assay: as §1, with “0.4” for “0.03”, “method” for “method relative to misonidazole”; assay type: functional
[22] = Cmax in tumor of NIH-III mouse xenografted with human HCT116 cells at 0.60 mmol/kg, iv administered as single dose by HPLC analysis; assay type: ADME, organism-based, Neoplasm; set-up: dose 0.6 mmol/kg, route intravenous; conditions: in vivo; how it was run: as §6
Plasma [23] = assay: Cmax in plasma of NIH-III mouse xenografted with human HCT116 cells at 0.60 mmol/kg, iv administered as single dose by HPLC analysis; assay type: ADME, organism-based; set-up: dose 0.6 mmol/kg, route intravenous; conditions: in vivo; how it was run: as §6
[24] = Tmax in tumor of NIH-III mouse xenografted with human HCT116 cells at 0.60 mmol/kg, iv administered as single dose by HPLC analysis; assay type: ADME, organism-based, Neoplasm; conditions: 0.6 mmol/kg; how it was run: as §5
HCT-116 [25] = assay: as §4, with “0.11” for “0.03”, “method” for “method relative to misonidazole”; assay type: functional
HCT-116 [26] = assay: as §4, with “0.11” for “0.03”; assay type: functional
[27] = Tmax in plasma of NIH-III mouse xenografted with human HCT116 cells at 0.60 mmol/kg, iv administered as single dose by HPLC analysis; assay type: ADME, organism-based; conditions: 0.6 mmol/kg; how it was run: as §5
HCT-116 [28] = assay: as §7, with “0.6” for “1.12”; assay type: functional
Plasma [29] = assay: Cmax in plasma of NIH-III mouse xenografted with human HCT116 cells at 1.24 mmol/kg, iv administered as single dose by HPLC analysis; assay type: ADME, organism-based; set-up: dose 1.24 mmol/kg, route intravenous; conditions: in vivo; how it was run: as §6
HCT-116 [30] = assay: as §1, with “9.8” for “0.03”, “method” for “method relative to misonidazole”; assay type: functional
HCT-116 [31] = assay: as §1, with “9.8” for “0.03”; assay type: functional
HCT-116 [32] = assay: as §4, with “9.8” for “0.03”; assay type: functional
[33] = Tmax in tumor of NIH-III mouse xenografted with human HCT116 cells at 1.24 mmol/kg, iv administered as single dose by HPLC analysis; assay type: ADME, organism-based, Neoplasm; conditions: 0.93 mmol/kg, in the assay text read “0.93 mmol/kg” for “1.24 mmol/kg”; how it was run: as §5
Mus musculus [34] = assay: Toxicity in NIH-III mouse xenografted with human HCT116 cells assessed as change in body weight with 12.5 Gy radiation at 0.93 mmol/kg, iv administered as single dose; conditions: in vivo
HCT-116 [35] = assay: as §4, with “9.8” for “0.03”, “method” for “method relative to misonidazole”; assay type: functional
[36] = Toxicity in NIH-III mouse at 10 ml/kg, iv; conditions: in vivo
How it was run: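 MTD was the highest dose without drug-related deaths, >15% body-weight loss or severe morbidity. MAD was the maximum dose soluble in the injection volume. Vehicle was 0.9% saline with 1% DMSO, or for phosphate prodrugs saline with 2 molar equivalents of NaHCO3.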

[37] = Cmax in tumor of NIH-III mouse xenografted with human HCT116 cells at 1.24 mmol/kg, iv administered as single dose by HPLC analysis; assay type: ADME, organism-based, Neoplasm; set-up: dose 1.24 mmol/kg, route intravenous; conditions: in vivo; how it was run: as §6
[38] = Electrophilicity of the compound in pH 7 phosphate buffer assessed as one-electron reduction potential
How it was run: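 The one-electron reduction potential was set by pulse radiolysis equilibria at pH 7.0 (2.5 mM phosphate), established within 20 µs against benzylviologen, methylviologen or triquat. ΔE came from equilibrium constants via the Nernst equation, at three concentration ratios and 22 ± 2 °C.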

[39] = Tmax in plasma of NIH-III mouse xenografted with human HCT116 cells at 1.24 mmol/kg, iv administered as single dose by HPLC analysis; assay type: ADME, organism-based; how it was run: as §5
HCT-116 [40] = assay: as §7, with “1.24” for “1.12”; assay type: functional

- solubility [1]: 1.08 mM (≈ 0.298 mg/mL)
SMILES: O=[N+]([O-])c1nccn1CS(=O)(=O)N1CCOCC1
- fold change (FC) (HCT-116 [2]): 0.87
- Activity (HCT-116 [3]): Non-Toxic
- Ratio (HCT-116 [4]): 3.8
- IC50 (HCT-116 [5]): 380 to 4800 µM
- Ratio (HCT-116 [6]): 2
- Ratio (HCT-116 [7]): 1.11
- Ratio IC50 (HCT-116 [8]): 11
- IC50 (HCT-116 [9]): 30 µM
- fold change (FC) (HCT-116 [10]): 0.58

SMILES: O=[N+]([O-])c1nccn1CCS(=O)(=O)NCCN1CCOCC1
- solubility [1]: > 163 mM
- Tmax [11]: 10 min
- Cmax (Plasma [12]): 1040 µM
- Tmax [13]: 5 min
- Drug uptake (Mus musculus [14]): 1.12 mmol/kg
- Ratio (HCT-116 [4]): 6
- Ratio (HCT-116 [15]): 2
- fold change (FC) (HCT-116 [16]): 0.57
- IC50 (HCT-116 [5]): 380 to 4800 µM
- Activity (HCT-116 [17]): Non-Toxic
- Ratio (HCT-116 [18]): 5
- Ratio IC50 (HCT-116 [8]): 10
- Cmax [19]: 410 µM
- fold change (FC) (HCT-116 [20]): 0.92
- IC50 (HCT-116 [9]): 400 µM
- Ratio (HCT-116 [21]): 1.357

SMILES: O=[N+]([O-])c1nccn1CS(=O)(=O)NCCO
- Cmax [22]: 94 µM
- Cmax (Plasma [23]): 570 µM
- Tmax [24]: 10 min
- Drug uptake (Mus musculus [14]): 0.6 mmol/kg
- IC50 (HCT-116 [5]): 380 to 4800 µM
- Activity (HCT-116 [17]): Non-Toxic
- Ratio (HCT-116 [25]): 1.8
- fold change (FC) (HCT-116 [26]): 0.47
- Tmax [27]: 5 min
- Ratio (HCT-116 [28]): 2.4

SMILES: O=[N+]([O-])c1cncn1CCN1CCOCC1 [NIMORAZOLE]
- Cmax (Plasma [29]): 1210 µM
- Ratio (HCT-116 [30]): 1.8
- fold change (FC) (HCT-116 [31]): 1.27
- solubility [1]: > 100 mM
- fold change (FC) (HCT-116 [32]): 7.28
- Tmax [33]: 10 min
- Activity (Mus musculus [34]): Non-Toxic
- Ratio (HCT-116 [35]): 44.9
- MTD [36]: 1240 µmol/kg
- Ratio (HCT-116 [4]): 37
- Activity (HCT-116 [17]): Non-Toxic
- Cmax [37]: 91 µM
- Activity [38]: -457 mV
- Tmax [39]: 5 min
- Ratio IC50 (HCT-116 [8]): 0.8
- IC50 (HCT-116 [9]): 9800 µM
- Ratio (HCT-116 [40]): 4
